# Results from different studies.
# Compare with care: the assays were run in different laboratories.
# SIRT3: NAD-dependent protein deacetylase sirtuin-3, mitochondrial (SIRT3, Homo sapiens, UniProt Q9NTG7)
# PTGS1: Prostaglandin G/H synthase 1 (PTGS1, Ovis aries, UniProt P05979)
# PTPN11: Tyrosine-protein phosphatase non-receptor type 11 (PTPN11, Homo sapiens, UniProt Q06124)
# BCHE: Cholinesterase (BCHE, Equus caballus, UniProt P81908)
# DRD1: D(1A) dopamine receptor (DRD1, Homo sapiens, UniProt P21728)
# CYP2B6: Cytochrome P450 2B6 (CYP2B6, Homo sapiens, UniProt P20813)
# NTRK2: BDNF/NT-3 growth factors receptor (NTRK2, Homo sapiens, UniProt Q16620)
SMILES,target,assay,system,conditions,IC50 [µM]
C=C(NC(=O)[C@H](CCCCNC(=S)CCCCCCCCCCCCC)NS(C)(=O)=O)C(=O)N[C@@H](CCCNC(=N)N)C(N)=O,SIRT3,"enzyme activity, inhibitor",,,3.7
CNC(=O)c1cc(Oc2ccc(NC(=O)Nc3cc(C(C)(C)C)nn3-c3ccc4ncccc4c3)c(F)c2)ccn1,"Mitogen-activated protein kinase kinase kinase 20 (MAP3K20, Homo sapiens, UniProt Q9NYL2)","enzyme activity, inhibitor, mass spectrometry",,,0.012
COc1ccc2c(c1OCc1ccc(OC(F)(F)F)cc1)C[C@@H](C(=O)O)N(c1nc3ccc(F)cc3o1)C2,"Type-2 angiotensin II receptor (AGTR2, Homo sapiens, UniProt P50052)","cell-free assay, TR-FRET",,,0.159
Cc1ccn2c(Nc3ccccc3)c(-c3ccc(S(C)(=O)=O)cc3)nc2c1,PTGS1,"enzyme activity, inhibitor, fluorescence",,,55.1
N[C@@H](Cc1ccccc1)C(=O)N[C@@H](Cc1ccccc1)C(=O)N[C@@H](CC(=O)O)C(=O)O,PTPN11,"enzyme activity, inhibitor, absorbance",,pH 7.4,114
COc1ccc(Nc2c(-c3ccc(S(C)(=O)=O)cc3)nc3cccc(C)n23)cc1,PTGS1,"enzyme activity, inhibitor, fluorescence",,,21.1
CC(NC(=O)c1ccccc1/N=C/c1c(O)ccc2ccccc12)c1ccccc1 (stereo not shown),SIRT3,"enzyme activity, inhibitor, HPLC",,,150
[O-][S+]1CCN(c2nccc(NCc3ccccc3)n2)CC1,BCHE,"enzyme activity, inhibitor",,,> 100
CCCOc1c(O)cc(Br)c2c1CN1CCc3cc(OCC(F)F)c(O)cc3[C@@H]1C2,DRD1,"cAMP, antagonist, TR-FRET",,,0.188
CC(=O)NO,"Urease (Canavalia ensiformis, UniProt P07374)","enzyme activity, inhibitor",,,20.4
CCCCCCCCCCCCNC(=S)NCCCC[C@H](NC(C)=O)C(=O)N[C@@H](C)C(=O)N[C@@H](CCCNC(=N)N)C(N)=O,SIRT3,"enzyme activity, inhibitor",,,2.2
C=CC(=O)Nc1cc(Nc2nccc(Nc3cc(Cl)c(F)cc3C(C)(C)O)n2)c(OC)cc1N1CC[C@@H](N(C)C)C1,CYP2B6,"enzyme activity, inhibitor","human, liver microsomes",,> 30
O=C(NO)c1ccc(CN(c2cnccn2)c2cnccn2)cc1,SIRT3,"enzyme activity, inhibitor, fluorescence",,,> 10
Cc1c(Br)cc(NC(=O)NS(=O)(=O)O)cc1Br,"Tyrosine-protein phosphatase non-receptor type 9 (PTPN9, Homo sapiens, UniProt P43378)","enzyme activity, inhibitor, absorbance",,,> 10
Cc1ccc(Nc2c(-c3ccc(S(C)(=O)=O)cc3)nc3cc(C)ccn23)cc1,PTGS1,"enzyme activity, inhibitor, fluorescence",,,33.9
O=S1(=O)CCN(c2nccc(NCc3ccccc3)n2)CC1,BCHE,"enzyme activity, inhibitor",,,> 100
CC(C)(C)n1nc(-c2cnc3cc(OC4CC4)ccc3c2)c(C(N)=O)c1N,"Calcium/calmodulin-dependent protein kinase type 1D (CAMK1D, Homo sapiens, UniProt Q8IU85)",cell-free assay,,,> 10
CN(C)CC#Cc1ccc2[nH]c3c(c2c1)-c1nc(N)ncc1CCC3,"Dual specificity mitogen-activated protein kinase kinase 2 (MAP2K2, Homo sapiens, UniProt P36507)","enzyme activity, inhibitor, radiometric",,,> 10
CC(=O)N1C[C@@H](CCN2CCC(c3c[nH]c4ccccc34)CC2)c2ccccc21,"Sodium-dependent serotonin transporter (SLC6A4, Homo sapiens, UniProt P31645)","ligand displacement, radioligand",,cell membranes,0.182
CSc1ccc(/C=C2/C(C)=C(CC(=O)O)c3cc(F)ccc32)cc1,"cGMP-inhibited 3',5'-cyclic phosphodiesterase 3B (PDE3B, Homo sapiens, UniProt Q13370)","enzyme activity, inhibitor",,,> 100
CC1=C[C@@]2(C[C@H](C)[C@H]3CC=C(C)[C@@H](O[C@@H]4O[C@H](CO)[C@@H](O)[C@H](O)[C@H]4O)[C@@H]3O2)OC1=O,PTPN11,"enzyme activity, inhibitor",,,90.5
O=C1Nc2ccccc2/C1=C1/Nc2ccccc2/C1=N\O,"Ribosomal protein S6 kinase alpha-3, N-terminal kinase domain (RPS6KA3, Homo sapiens, UniProt P51812)","enzyme activity, inhibitor, FP",,,1
COC(=O)[C@H](Cc1ccc(OP(=O)(O)O)c(OP(=O)(O)O)c1)NC(=O)OCC1c2ccccc2-c2ccccc21,"Signal transducer and activator of transcription 5A, SH2 (Homo sapiens, UniProt P42229)","ligand displacement, FP",,,15.8
CC1Cc2ccccc2N1C(=O)NCCCCN(C)[C@@H]1Cc2cccc3[nH]c(=O)n(c23)C1 (mixture of isomers),DRD1,"ligand displacement, radioligand",,,> 10
CCc1cc(/C(C)=N/OCc2ccc(C3CCCCC3)c(C(F)(F)F)c2)ccc1CN1CC(C(=O)O)C1,CYP2B6,"enzyme activity, inhibitor","human, liver microsomes",20 min,> 0.6
Cc1cnc(-c2ccc(-c3ccc(NC(=O)Nc4c(F)cc(F)cc4F)cc3F)c3c2C(=O)NC3)[nH]1,NTRK2,"enzyme activity, inhibitor",,,0.0065
CN1CCN(c2ccc(Nc3ncc4cc(C#N)c(=O)n(C5CCCC5)c4n3)cc2)CC1,"Mitogen-activated protein kinase kinase kinase 9 (MAP3K9, Homo sapiens, UniProt P80192)","enzyme activity, inhibitor",,,0.477
OCCN1CCN(c2nccc(NCc3ccccc3)n2)CC1,BCHE,"enzyme activity, inhibitor",,,> 100
O=Cc1ccc2[nH]ncc2c1,"Ribosomal protein S6 kinase alpha-3 (RPS6KA3, Homo sapiens, UniProt P51812)","enzyme activity, inhibitor",,,~350
CN(CCCCNC(=O)c1cc2ccccc2[nH]1)[C@@H]1Cc2cccc3[nH]c(=O)n(c23)C1,DRD1,"ligand displacement, radioligand",,,> 9.2
CC(=O)N1CCN(c2nccc(NCc3ccccc3)n2)CC1,BCHE,"enzyme activity, inhibitor",,,> 100
O=C(O)/C=C/c1ccc(-c2ccc(F)cc2)c(Cl)c1,PTPN11,"enzyme activity, inhibitor, fluorescence",,,2.11
O=C(O)C(=O)CC(=O)c1cccc(N(Cc2ccccc2)Cc2ccccc2)c1,PTPN11,"enzyme activity, inhibitor, absorbance",,pH 7,85
Cc1cc(Nc2cc(CN3CCOCC3)c3nc(C)c(Cc4ccc(Cl)cc4F)n3n2)n[nH]1,NTRK2,"enzyme activity, inhibitor, TR-FRET",,,0.095
